Compound activity from PubChem.
This is a sample that favours compounds with a hit; in the whole collection about 3.1% have one here.
miR122 inh – blocks miR-122 activity in Huh7 sensor cells; activation (reporter increase), % at 12.5 µM; 340,000 tested, 0.3% active; Huh7 miR-122 Renilla luciferase sensor, 48 h; neutral wells = 0, positive control = 100;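 active = mean replicate activation score at least 90 and every replicate individually at or above 90; inconclusive = only one of the two criteria met; inactive = neither criterion met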;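 also: higher luciferase means less miR-122 activity so hits act as miR-122 inhibitors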
Ecoli rRNA inh – inhibitors of bacterial rRNA selective over humanized ribosomes; E. coli WT GFP vs humanized-ribosome RFP mutants, fluorescence, 24 h; active compounds read low; DMSO median 0, no signal -100; GFP signal change (wild-type ribosome), % (no concentration beside the values); 350,000 tested, 1.6% active;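 active = significant combined selectivity score with lowered wild-type GFP, culture density cut under 30%, mutant RFP and density less affected; inactive = any of these conditions unmet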
Cneo AK release – causes C. neoformans cell lysis; adenylate kinase release luminescence, 4 h; normalised: neutral wells 0, clomiphene wells 100; lysis activity, % at 15 µM; 360,000 tested, 0.2% active; AID 651654;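 active = mean lysis activity across replicates of at least 80%, whatever share of replicates individually reach that level; inactive = mean lysis activity below 80%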
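Assay system: C. neoformans cells. Amount: yeast cell density of 5 × 10^6 cells/mL. Technique: AK luminescence. Buffer or medium: YPD. Times: static 4 h at 37 °C with compound, 1 h detection. Dosing: single-point compound dose. Read-out: lysis from increased AK signal.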
DENV2 CPE – DENV2-induced cell death inhibition; DENV2-infected cells, cytopathic effect rescue, plate reader; CPE inhibition, % at 9.99 µM; 350,000 tested, 1.7% active; AID 651640; in the data active = CPE inhibition above about 20%, passing the limit was not always enough; inconclusive = no clear call, values can overlap the other calls; tested in BHK-21 cells;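 also: 0% = median of neutral control wells and 100% = median of positive control wells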
E-sel inducer – E-selectin induction on HUVECs; P16581; HUVEC E-selectin immunofluorescence imaging; normalized: neutral wells 0, TNF-alpha wells 100; activation, % at 7.58 µM; 260,000 tested, 0.37% active; AID 686992;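 active = mean E-selectin-positive cell signal at least 10% of the positive control, reached in at least 60% of replicates, without over 20% cell loss; inconclusive = no rule given, readout overlaps actives, possibly toxicity-flagged; inactive = the rest, including those meeting only one limit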
Target sequence (P16581 whole entry, looked up): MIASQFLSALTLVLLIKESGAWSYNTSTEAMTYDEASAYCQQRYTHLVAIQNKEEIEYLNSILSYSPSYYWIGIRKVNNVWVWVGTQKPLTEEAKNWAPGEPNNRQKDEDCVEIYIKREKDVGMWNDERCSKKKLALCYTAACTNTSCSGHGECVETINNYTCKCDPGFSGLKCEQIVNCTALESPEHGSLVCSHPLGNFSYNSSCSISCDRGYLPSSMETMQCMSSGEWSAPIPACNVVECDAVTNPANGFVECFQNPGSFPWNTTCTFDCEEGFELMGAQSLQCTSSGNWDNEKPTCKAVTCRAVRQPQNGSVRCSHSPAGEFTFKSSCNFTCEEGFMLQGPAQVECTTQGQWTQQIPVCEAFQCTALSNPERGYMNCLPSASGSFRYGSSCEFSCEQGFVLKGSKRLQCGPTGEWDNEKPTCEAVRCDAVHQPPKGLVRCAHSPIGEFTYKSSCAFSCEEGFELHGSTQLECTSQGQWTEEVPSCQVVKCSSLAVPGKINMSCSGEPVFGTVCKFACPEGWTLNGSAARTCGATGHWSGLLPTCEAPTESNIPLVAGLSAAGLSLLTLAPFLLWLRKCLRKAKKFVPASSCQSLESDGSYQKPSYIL
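System: HUVEC, human umbilical vein endothelial cells; quantity: 3,000 cells/well; buffer or medium: EGM-2 medium, gelatin-coated wells; dosing: single-point compound dose; detection: immunofluorescence imaging; evaluation: % PE-positive cells; benchmarks: TNF-alpha, DMSO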
* marks the source's active call; other numbers are inactive results; u = inconclusive; x = no result shown; [ ] = dose if it differs, or a comment.

SMILES	miR122 inh	Ecoli rRNA inh	Cneo AK release	DENV2 CPE	E-sel inducer
CCN1C(=O)[C@H]2[C@@H](c3ccc(OC)cc3)N3C(=O)CN(CCOC)C(=O)[C@@]3(Cc3ccccc3)[C@H]2C1=O	-3	3	3	66*	0
COc1ccc([C@H]2C[C@@H](n3cc(C4CC4)nn3)[C@H](O)CN2Cc2cccs2)cc1	-7	4	0	35*	x
O=C(NNC(=O)c1cc(-c2ccccc2)nc2ccccc12)c1csc(N2CCOCC2)n1	x	-37*	x	2	-3
CS(=O)(=O)N1CC2(C1)[C@@H](c1ccccc1)[C@@H](CO)N2CC1CCCC1	x	-4	x	-7	0
C[n+]1c(-c2ccccc2)cc2c(=Cc3ccccc3)c3ccccc3n21	x	-43	x	1	220*
C/C=C/c1ccc([C@@H]2[C@@H](CO)N(C(=O)NCCC)[C@H]2CN(C)C(=O)CC)cc1	21[16.7 µM]	-1	0	78*	0
OC(c1ccc(Cl)cc1)c1nccc2ccccc12 (stereo not drawn)	-11	-22*	5	-1	0
Cc1[nH]c(=O)c(C#N)cc1-c1ccncc1	0	-2	4	9	58*
Cc1noc(C)c1NC(=O)N(C)C[C@H]1OCCCC[C@H](C)Oc2ccc(NC(=O)NC(C)C)cc2C(=O)N([C@H](C)CO)C[C@@H]1C	6[16.7 µM]	3	-6	102*	0
C[C@@H]1CCCCO[C@H](CN(C)S(=O)(=O)c2cccs2)[C@@H](C)CN([C@H](C)CO)C(=O)c2cc(NC(=O)CCCCCC(=O)Nc3ccccc3N)ccc2O1	x	1	x	24*	0
O=C(Nc1nc2c(F)cccc2s1)c1ccc([N+](=O)[O-])o1	x	3	3	1	0
CCOC(=O)C[C@@H]1OC[C@H](Cc2ccccc2)N1S(=O)(=O)c1ccc(C)cc1	x	x	x	-4	0
CCCNC(=O)N(C)C[C@@H]1Oc2ncc(C#C[C@@H](C)O)cc2C(=O)N([C@@H](C)CO)C[C@H]1C	-2[16.7 µM]	3	-2	-5	0
CCCNC(=O)N1CC2(C1)[C@H](c1ccccc1)[C@@H](CO)N2Cc1ccccn1	x	2	x	-3	0
Cc1noc(C)c1S(=O)(=O)N(C)C[C@H]1OCCCC[C@H](C)Oc2ccc(NC(=O)NC(C)C)cc2C(=O)N([C@H](C)CO)C[C@@H]1C	3[16.7 µM]	1	-6	102*	x
COc1cc(S(=O)(=O)NCc2cccnc2)c(OC)cc1Br	108*	x	-1	x	9
C[C@@H]1CN([C@H](C)CO)S(=O)(=O)c2ccc(C#CC(C)(C)O)cc2O[C@H]1CN(C)C(=O)C1CCCCC1	-10[16.7 µM]	-4	0	14	1
C[C@@H]1CCCCO[C@H](CN(C)C(=O)c2ccccc2)[C@H](C)CN([C@H](C)CO)C(=O)c2cc(NS(C)(=O)=O)ccc2O1	0[16.7 µM]	-1	x	x	1
CC(C)c1c(O)ccc2c1CC[C@H]1C(C)(C)CCC[C@]21C	27	-14*	0	0	3
C[C@@H]1CN([C@H](C)CO)S(=O)(=O)c2ccc(C#Cc3ccccn3)cc2O[C@H]1CN(C)Cc1ccccc1	29[16.7 µM]	-13	91*	x	0
CC1=CC(=O)C(Sc2ccc(C)cc2)=CC1=O	10	x	-2	95*	x
CCCCNC(=O)c1ccc(NS(=O)(=O)c2ccc3[nH]c(=O)[nH]c3c2)cc1	-5	0	-1	23*	0
CCC(=O)N(C)C[C@@H]1Oc2cc(-c3ccncc3)ccc2S(=O)(=O)N([C@@H](C)CO)C[C@@H]1C	1[16.7 µM]	0	51	5	0
C=CCOc1c(Br)cc(/C=C2/NC(=S)N(C(C)=O)C2=O)cc1OC	x	-55	x	u	x
Cc1noc(C)c1S(=O)(=O)Nc1ccc2c(c1)CC(=O)N([C@H](C)CO)C[C@H](C)[C@H](CN(C)Cc1ccc3c(c1)OCO3)O2	1[16.7 µM]	0	0	51*	x
SMILES	miR122 inh	Ecoli rRNA inh	Cneo AK release	DENV2 CPE	E-sel inducer
CS(=O)(=O)NNC(=O)c1csc(Cc2c(Cl)sc3ccc(Cl)cc23)n1	x	9	x	1	63*
CNC(=O)C[C@H]1CC[C@@H]2[C@@H](COc3ccc(NC(=O)c4ccc5c(c4)OCO5)cc3C(=O)N2C)O1	33[16.7 µM]	0	-1	-2	0
C[C@H](CO)N1C[C@H](C)[C@@H](CN(C)C(=O)C2CCC2)Oc2cc(C3=CCCC3)ccc2S1(=O)=O	15[16.7 µM]	-9	-1	32*	1
c1ccc(-c2nc(-c3ccncc3)n[nH]2)nc1	x	14	x	-3	x
Cc1ccc(S(=O)(=O)NCC[C@H]2CC[C@@H](NC(=O)Nc3ccccc3F)[C@H](CO)O2)cc1	x	1	-3	20*	-1
O=C(c1ccncc1)N1CC2(C1)[C@H](c1ccccc1)[C@H](CO)N2Cc1ccccn1	x	3	x	1	0
COc1ccccc1CN1C[C@H](C)[C@H](OC)CN(C)C(=O)c2ccc(NC(C)=O)cc2OC[C@H]1C	9[16.7 µM]	3	1	43*	0
COc1ccc(/C=C2\Oc3cc(OCC(N)=O)ccc3C2=O)cc1OC	x	-29*	-4	45*	0
CCCN1C[C@@H](C)[C@@H](OC)CN(C)C(=O)c2cc(NC(=O)C3CC3)ccc2OC[C@H]1C	x	3	-11	17	0
CCS(=O)(=O)N1CC2(C1)[C@@H](c1ccccc1)[C@H](CO)N2C(=O)C1CCCC1	x	2	x	4	0
C[C@@H]1CN([C@@H](C)CO)C(=O)c2cc(-c3ccccc3F)cnc2O[C@H]1CN(C)Cc1cccc(C(=O)O)c1	2[16.7 µM]	1	5	-3	0
O=C([C@H]1O[C@@H](n2ccc(=O)[nH]c2=O)[C@H](O)[C@@H]1O)N1CCN(c2ccc(Cl)cn2)CC1	-7	-2	-1	45*	1
CCC(=O)Nc1ccc2c(c1)C(=O)N(C)C[C@@H](OC)[C@H](C)CN(Cc1ccncc1)[C@@H](C)CO2	x	1	0	6	0
CCC(=O)Nc1ccc(S(=O)(=O)NCCc2ccccc2)cc1	u	x	1	x	x
CCCNC(=O)[C@@H]1[C@@H](CO)[C@@H]2Cn3c(ccc(-c4ccccc4OC)c3=O)[C@@H]2N1CC	1[16.7 µM]	-1	1	0	1
Cc1nc2ccccc2n1Cc1ccccc1	-2	-7	3	5	0
Cc1ccc(S(=O)(=O)Nc2ccc3c(c2)C(=O)N([C@H](C)CO)C[C@H](C)[C@H](CN(C)S(=O)(=O)c2c(C)noc2C)OCCCC[C@@H](C)O3)cc1	3[16.7 µM]	4	-1	-7	x
O=C(NC[C@@H]1N[C@@H](CO)[C@H]1c1ccc(C2=CCCCC2)cc1)c1cccc(F)c1	-17[16.7 µM]	-61	1	-8	0
O=C(c1cccnc1)N1C[C@@H]2[C@H](c3ccccc31)[C@H](CO)N2CC1CCCCC1	-18[16.7 µM]	-7	1	29*	-1
